In brackets after ≈: the same amount, converted by molar mass.
Experiments:
[1] = system: Mycobacterium tuberculosis; experiment: Antimycobacterial activity against Mycobacterium tuberculosis H37Rv after 6 days by microdilution resazurin assay; assay type: functional; settings: 144 h
Summary of the method: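 Inoculum of virulent M. tuberculosis H37Rv grown in Dubos broth plus 10% ADC. Compounds from 50 mg/mL DMSO stocks, serially diluted twofold in Dubos medium (500 down to 0.9), with DMSO and isoniazid controls. Incubated 6 days at 37 °C, then 0.01% resazurin for 24 h more. MIC read as the lowest concentration without the blue-to-pink shift.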

[2] = system: Mycolicibacterium smegmatis; experiment: Antimycobacterial activity against Mycobacterium smegmatis mc2 155 after 48 hrs by microdilution resazurin assay; assay type: functional; settings: str. MC2 155, 48 h
Summary of the method: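 M. smegmatis mc²155 inoculum grown in Dubos medium with 10% ADC. Twofold serial drug dilutions (from 500 to 0.9) in Dubos medium, from 50 mg/mL DMSO stocks. DMSO and isoniazid controls. Sealed plates at 37 °C for 48 h, then 0.01% resazurin added for another 24 h at 37 °C. MIC is the lowest concentration preventing the blue-to-pink change.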

Row | Compound | MIC95 [1] | MIC95 [2]
1 | CC1(C)CCc2c(ccc3oc(-c4cccnc4)cc23)O1 | 10 µg/mL (≈ 35.8 µM) | 6.2 µg/mL (≈ 22.2 µM)
2 | Cc1c(-c2ccncc2)oc2ccc3c(c12)C=CC(C)(C)O3 | 3 µg/mL (≈ 10.3 µM) | 6.2 µg/mL (≈ 21.3 µM)
3 | CC1(C)C=Cc2c(ccc3oc(-c4ccccc4)cc23)O1 | 32 µg/mL (≈ 116 µM) | > 500 µg/mL
4 | CC1(C)C=Cc2c(ccc3occ(CCCO)c23)O1 | 125 µg/mL (≈ 484 µM) | 62 µg/mL (≈ 240 µM)
5 | O=Cc1c(O)ccc2c1C1CCCOC1O2 (centres undefined) | 125 µg/mL (≈ 568 µM) | > 125 µg/mL
6 | CN(C)CCCNc1cccc(-c2cc3c4c(ccc3o2)OC(C)(C)C=C4)n1 | 10 µg/mL (≈ 26.5 µM) | 12.5 µg/mL (≈ 33.1 µM)
7 | C#CC(C)(C)Oc1ccc2oc(-c3ccncc3)cc2c1 | 16 µg/mL (≈ 57.7 µM) | 25 µg/mL (≈ 90.1 µM)
8 | NNC(=O)c1ccncc1 [ISONIAZID] | 0.1 µg/mL (≈ 0.729 µM) | 12 µg/mL (≈ 87.5 µM)
9 | CC1(C)C=Cc2c(ccc3oc(-c4cccc(Br)n4)cc23)O1 | > 10 µg/mL | > 50 µg/mL
10 | CC(=O)OCCCc1coc2ccc3c(c12)C=CC(C)(C)O3 | > 500 µg/mL | > 500 µg/mL
11 | Cc1c(-c2ccncc2)oc2ccc(O)cc12 | > 10 µg/mL | > 50 µg/mL
12 | CC1(C)C=Cc2c(ccc3oc(-c4ccncc4)cc23)O1 | 2.5 µg/mL (≈ 9.01 µM) | 3 µg/mL (≈ 10.8 µM)
13 | CC1(C)CCc2c(ccc3oc(-c4ccccn4)cc23)O1 | 10 µg/mL (≈ 35.8 µM) | 25 µg/mL (≈ 89.5 µM)
14 | CC1(C)C=Cc2c(ccc3oc4c(c23)CCCC4)O1 | 120 µg/mL (≈ 472 µM) | > 500 µg/mL
15 | CC1(C)CCc2c(ccc3oc4ccccc4c23)O1 | 10 µg/mL (≈ 39.6 µM) | 10 µg/mL (≈ 39.6 µM)
16 | CC1(C)C=Cc2c(ccc3oc4ccccc4c23)O1 | 10 µg/mL (≈ 40 µM) | 10 µg/mL (≈ 40 µM)
17 | CC1(C)C=Cc2c(ccc3c2C2CCCOC2O3)O1 (centres undefined) | 250 µg/mL (≈ 968 µM) | 125 µg/mL (≈ 484 µM)
18 | Oc1ccc2oc(-c3ccncc3)cc2c1 | > 10 µg/mL | > 50 µg/mL
19 | CC1(C)C=Cc2c(ccc3oc(-c4ccc(Br)nc4)cc23)O1 | > 10 µg/mL | > 50 µg/mL
20 | Oc1ccc2oc(-c3ccccc3)cc2c1 | 125 µg/mL (≈ 595 µM) | 8 µg/mL (≈ 38.1 µM)
21 | Cc1cc2c3c(ccc2o1)OC(C)(C)C=C3 | > 500 µg/mL | > 500 µg/mL
22 | CN(C)CCCNc1ccc(-c2cc3c4c(ccc3o2)OC(C)(C)C=C4)cn1 | 10 µg/mL (≈ 26.5 µM) | 12.5 µg/mL (≈ 33.1 µM)
